Results as given in ChEMBL document CHEMBL4190293, “Anti-inflammatory Meroterpenoids from Baeckea frutescens” (J Nat Prod, 2017).
Active and inactive are the calls of the source. The calls are words filed in the database; no cut-off is given here.

Assays:
[1] = system: RAW264.7; experiment: Antiinflammatory activity in mouse RAW264.7 cells assessed as inhibition of LPS-stimulated nitric oxide production pretreated for 2 hrs followed by LPS-stimulation measured after 20 hrs by Griess assay; type: functional, cell-based
How it was run: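 Murine RAW 264.7 macrophages in DMEM with 10% FBS, seeded at 1 × 10^5 cells/well and grown 12 h. Pretreated with compound for 2 h, then given LPS (1 μg/mL) for 20 h; L-NMMA as positive control. Supernatant nitrite mixed 1:1 with Griess reagent, 10 min at room temperature, absorbance read at 540 nm. IC50 from three independent replicates. Viability checked by Alamar Blue after 20 h.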

[2] = system: RAW264.7; experiment: Antiinflammatory activity in mouse RAW264.7 cells assessed as inhibition of LPS-stimulated IL-6 expression at 0.2 to 0.8 uM pretreated for 2 hrs followed by LPS-stimulation measured after 18 hrs by ELISA; type: functional, cell-based
How it was run: (§1)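 RAW 264.7 cells seeded at 1 × 10^6 cells/well in serum-free DMEM for 12 h. Cells pretreated with test compound at 0.2, 0.4 or 0.8 μM for 2 h, then stimulated with LPS (1 μg/mL) for 18 h. TNF-α and IL-6 in the culture supernatant measured by ELISA kit. Mean ± SD of three independent experiments; one-way ANOVA with Dunnett's post hoc test.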

[3] = system: RAW264.7; experiment: Antiinflammatory activity in mouse RAW264.7 cells assessed as inhibition of LPS-stimulated TNFalpha expression pretreated for 2 hrs followed by LPS-stimulation measured after 18 hrs by ELISA; type: functional, cell-based; how it was run: as §1
[4] = biological target: Transcription factor p65 (Mus musculus) (UniProt Q04207); experiment: Inhibition of NF-kappaB p65 nuclear translocation in LPS-stimulated mouse RAW264.7 cells pretreated for 2 hrs followed by LPS-stimulation measured after 16 hrs by Western blot analysis; type: cell-based
Transcription factor p65 (Mus musculus), sequence (Q04207 whole entry): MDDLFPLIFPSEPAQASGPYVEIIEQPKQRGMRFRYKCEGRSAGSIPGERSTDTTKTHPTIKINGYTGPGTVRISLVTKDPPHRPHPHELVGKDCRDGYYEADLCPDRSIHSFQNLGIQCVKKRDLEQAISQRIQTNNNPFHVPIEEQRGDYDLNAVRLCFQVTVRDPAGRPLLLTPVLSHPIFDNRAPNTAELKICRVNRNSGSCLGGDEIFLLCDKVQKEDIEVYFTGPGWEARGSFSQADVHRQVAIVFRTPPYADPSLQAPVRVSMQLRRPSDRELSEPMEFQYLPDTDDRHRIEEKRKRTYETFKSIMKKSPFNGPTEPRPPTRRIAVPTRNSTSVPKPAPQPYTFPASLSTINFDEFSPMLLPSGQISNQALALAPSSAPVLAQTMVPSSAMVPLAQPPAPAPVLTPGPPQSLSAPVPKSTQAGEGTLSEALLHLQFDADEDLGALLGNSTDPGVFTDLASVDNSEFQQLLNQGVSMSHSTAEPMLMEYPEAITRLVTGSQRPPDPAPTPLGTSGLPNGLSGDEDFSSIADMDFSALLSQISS
How it was run: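 RAW 264.7 cells exposed to compound at 0.2, 0.4 or 0.8 μM for 2 h, then given 1 μg/mL LPS, or left unstimulated, for 16 h. Lysates made in RIPA buffer, protein quantified by BCA, run on 10% SDS-PAGE and transferred to PVDF. Blots probed for NF-κB p65 with lamin B as internal control, primary antibodies at 4 °C overnight. Mean ± SD of three independent experiments.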

Row | IC50 [1] [µM] | SMILES | other results
1 | 2.07 | COC1=C(C)C(=O)[C@@]2(CC=C(CCC=C(C)C)C[C@H]2C(C)C)C(=O)C1(C)C (racemic) | 
2 | 18.8 | COC1=C(C)C(=O)C2=C(O[C@@]3(C=C4[C@H](C(C)C)CC[C@@H](C)[C@H]4CC3)C[C@@H]2C(C)C)C1(C)C | 
3 | 15.2 | COC1=C(C)C(=O)C2=C(O[C@@]3(CC[C@]45[C@H]([C@H](C(C)C)CC[C@H]4C)[C@@H]35)C[C@@H]2C(C)C)C1(C)C | 
4 | 30.5 | COC1=C(C)C(=O)C2=C(O[C@]3(CC[C@]45[C@H]([C@H](C(C)C)CC[C@H]4C)[C@@H]35)C[C@H]2C(C)C)C1(C)C | 
5 | 30.9 | CNC(=N)NCCC[C@H](N)C(=O)O [TILARGININE] | 
6 | > 50 | C=C1CC[C@@H]2[C@H](C(C)C)C3=C(O[C@@]2(C)CC[C@@H]2[C@@H]1CC2(C)C)C(C)(C)C(OC)=C(C)C3=O | 
7 | 1.8 | COC1=C(C)C2=C(C(=O)C1(C)C)[C@H](C(C)C)C[C@@]1(CC[C@@]3(C(C)C)C[C@@H]13)O2 (racemic) | 
8 | > 50 | COC1=C(C)C(=O)C2=C(O[C@@]3(C=C4[C@H](C(C)C)CC[C@@H](C)[C@H]4CC3)C[C@H]2C(C)C)C1(C)C | 
9 | 3.7 | COC1=C(C)C(=O)C2=C(O[C@]3(CC[C@@H]4C[C@@H]3C4(C)C)C[C@@H]2C(C)C)C1(C)C | 
10 | 0.36 | COC1=C(C)C2=C(C(=O)C1(C)C)[C@@H](C(C)C)C[C@]1(CC[C@@]3(C(C)C)C[C@@H]13)O2 | inhibition [2]: inactive; inhibition [3]: Dose-dependent effect; inhibition [4]: Dose-dependent effect
11 | 6.5 | COC1=C(C)C(=O)[C@]2(CC(CCC=C(C)C)=CC[C@H]2C(C)C)C(=O)C1(C)C (racemic) | 
12 | > 50 | COC1=C(C)C(=O)C2=C(O[C@]3(C=C4[C@H](C(C)C)CC[C@@H](C)[C@H]4CC3)C[C@@H]2C(C)C)C1(C)C | 
